Data: ChEMBL document CHEMBL1123541, “Preparation and antitumor activity of 7-substituted 1,2-aziridinomitosenes” (J Med Chem, 1986)

How the values were obtained:
Mus musculus [1] = test: Average weight change of BDF1 female mice at a dose of 1.6 mg/kg per injection; assay type: functional
Summary of the method: (§1)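 BDF1 female mice implanted ip with 10^6 ascites leukemia cells, then given the aziridinomitosene on day 1 only, six mice per dose. Average weight change is the weight difference between the treated and control groups.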

L1210 [2] = test: Compound was tested for antitumor activity against L-1210 Murine leukemia in BDF1 female mice at a dose of 24 mg/kg per injection; assay type: functional, Mus musculus
Summary of the method: (§2)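 L-1210 run per NCI protocol. 10^6 ascites cells implanted ip into BDF1 female mice. Aziridinomitosene given on day 1 only, six mice per dose, with a control group of 36 mice. Median survival time in days is recorded, and %T/C = MST treated/MST control × 100, with 125 taken as significant.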

P388 [3] = test: Minimum effective dose determined against P-388 Murine leukemia in BDF1 female mice.; assay type: functional; settings: Mus musculus, read-out: MED
P388 [4] = test: (§3) Compound was tested for antitumor activity against P388 Murine leukemia in BDF1 female mice at a dose of 12.8 mg/kg per injection; assay type: functional, Mus musculus; design: unit not given here
Summary of the method: (§4)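 P388 ascites cells (10^6) implanted ip into BDF1 female mice. Aziridinomitosene given on day 1 only, six mice per dose; ten saline-treated mice on day 1 only as controls. Read-out is median survival time in days, %T/C = MST treated/MST control × 100, with 125 taken as significant. Mitomycin C run as a positive control at its optimal dose.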

Mus musculus [5] = test: Average weight change of BDF1 female mice at a dose of 6 mg/kg per injection; assay type: functional; summary of the method: as §1
P388 [6] = test: Compound was tested for antitumor activity against P388 Murine leukemia in BDF1 female mice at a dose of 3.2 mg/kg per injection (MST treated / MST control x 100); assay type: functional, Mus musculus; summary of the method: as §4
Mus musculus [7] = test: Average weight change of BDF1 female mice at a dose of 0.8 mg/kg per injection; assay type: functional; summary of the method: as §1
P388 [8] = test: Compound was tested for antitumor activity against P388 Murine leukemia in BDF1 female mice at a dose of 51.2 mg/kg per injection (MST treated / MST control x 100); assay type: functional, Mus musculus; summary of the method: as §4
Mus musculus [9] = test: Average weight change of BDF1 female mice at a dose of 25.6 mg/kg per injection; assay type: functional; summary of the method: as §1
P388 [10] = test: Compound was tested for antitumor activity against P388 Murine leukemia in BDF1 female mice at a dose of 0.8 mg/kg per injection; assay type: functional, Mus musculus; summary of the method: as §4
Mus musculus [11] = test: Average weight change of BDF1 female mice at a dose of 12 mg/kg per injection; assay type: functional; summary of the method: as §1
P388 [12] = test: Compound was tested for antitumor activity against P388 Murine leukemia in BDF1 female mice at a dose of 25.6 mg/kg per injection (MST treated / MST control x 100); assay type: functional, Mus musculus; summary of the method: as §4
L1210 [13] = test: Compound was tested for antitumor activity against L-1210 Murine leukemia in BDF1 female mice at a dose of 12 mg/kg per injection; assay type: functional, Mus musculus; summary of the method: as §2
[14] = Partition coefficient (logP); assay type: physicochemical; settings: octanol/water
Mus musculus [15] = test: Average weight change of BDF1 female mice at a dose of 24 mg/kg per injection; assay type: functional; summary of the method: as §1
Mus musculus [16] = test: Average weight change of BDF1 female mice at a dose of 48 mg/kg per injection; assay type: functional; summary of the method: as §1
Mus musculus [17] = test: Average weight change of BDF1 female mice at a dose of 3.2 mg/kg per injection; assay type: functional; summary of the method: as §1
L1210 [18] = test: Compound was tested for antitumor activity against L-1210 Murine leukemia in BDF1 female mice at a dose of 48 mg/kg per injection; assay type: functional, Mus musculus; summary of the method: as §2
L1210 [19] = test: Compound was tested for antitumor activity against L-1210 Murine leukemia in BDF1 female mice at a dose of 6 mg/kg per injection; assay type: functional, Mus musculus; summary of the method: as §2
Mus musculus [20] = test: Average weight change of BDF1 female mice at a dose of 12.8 mg/kg per injection; assay type: functional; summary of the method: as §1
Mus musculus [21] = test: Average weight change of BDF1 female mice at a dose of 8 mg/kg per injection; assay type: functional; summary of the method: as §1
P388 [22] = test: Compound was tested for antitumor activity against P388 Murine leukemia in BDF1 female mice at a dose of 64 mg/kg per injection; assay type: functional, Mus musculus; summary of the method: as §4
L1210 [23] = test: Compound was tested for antitumor activity against L-1210 Murine leukemia in BDF1 female mice at dose of 40 mg/kg inj; assay type: functional, Mus musculus; summary of the method: as §2
Mus musculus [24] = test: Average weight change of BDF1 female mice at a dose of 16 mg/kg per injection; assay type: functional; summary of the method: as §1
P388 [25] = test: Compound was tested for antitumor activity against P388 Murine leukemia in BDF1 female mice at a dose of 8 mg/kg per injection; assay type: functional, Mus musculus; summary of the method: as §4
L1210 [26] = test: Compound was tested for antitumor activity against L-1210 Murine leukemia in BDF1 female mice at dose of 20 mg/kg inj; assay type: functional, Mus musculus; summary of the method: as §2
Mus musculus [27] = test: Average weight change of BDF1 female mice at a dose of 32 mg/kg per injection; assay type: functional; summary of the method: as §1
P388 [28] = test: Compound was tested for antitumor activity against P388 Murine leukemia in BDF1 female mice at a dose of 32 mg/kg per injection; assay type: functional, Mus musculus; summary of the method: as §4
P388 [29] = test: Compound was tested for antitumor activity against P388 Murine leukemia in BDF1 female mice at a dose of 16 mg/kg per injection; assay type: functional, Mus musculus; summary of the method: as §4
Mus musculus [30] = test: Average weight change of BDF1 female mice at a dose of 64 mg/kg per injection; assay type: functional; summary of the method: as §1
P388 [31] = test: Compound was tested for antitumor activity against P388 Murine leukemia in BDF1 female mice at a dose of 3.2 mg/kg per injection given as MST treated / MST control x 100; assay type: functional, Mus musculus; summary of the method: as §4
Mus musculus [32] = test: Average weight change of BDF1 female mice at a dose of 4 mg/kg per injection; assay type: functional; summary of the method: as §1
P388 [33] = test: Compound was tested for antitumor activity against P388 Murine leukemia in BDF1 female mice at a dose of 4 mg/kg per injection; assay type: functional, Mus musculus; summary of the method: as §4
P388 [34] = test: Compound was tested for antitumor activity against P388 Murine leukemia in BDF1 female mice at a dose of 1.6 mg/kg per injection; assay type: functional, Mus musculus; summary of the method: as §4
P388 [35] = test: Compound was tested for antitumor activity against P388 Murine leukemia in BDF1 female mice at a dose of 0.4 mg/kg per injection; assay type: functional, Mus musculus; summary of the method: as §4
Mus musculus [36] = test: Average weight change of BDF1 female mice at a dose of 6.4 mg/kg per injection; assay type: functional; summary of the method: as §1
P388 [37] = test: Compound was tested for antitumor activity against P388 Murine leukemia in BDF1 female mice at a dose of 6.4 mg/kg per injection; assay type: functional, Mus musculus; summary of the method: as §4
P388 [38] = test: Compound was tested for antitumor activity against P388 Murine leukemia in BDF1 female mice at a dose of 0.2 mg/kg per injection; assay type: functional, Mus musculus; summary of the method: as §4
Mus musculus [39] = test: Average weight change of BDF1 female mice at a dose of 51.2 mg/kg per injection; assay type: functional; summary of the method: as §1
P388 [40] = test: Compound was tested for antitumor activity against P388 Murine leukemia in BDF1 female mice at a dose of 1.6 mg/kg per injection (MST treated / MST control x 100); assay type: functional, Mus musculus; summary of the method: as §4
P388 [41] = test: Compound was tested for antitumor activity against P388 Murine leukemia in BDF1 female mice at a dose of 25.6 mg/kg per injection; assay type: functional, Mus musculus; summary of the method: as §4
P388 [42] = test: as §3; assay type: functional, Mus musculus; summary of the method: as §4
P388 [43] = test: Compound was tested for antitumor activity against P388 Murine leukemia in BDF1 female mice at a dose of 3.2 mg/kg per injection; assay type: functional, Mus musculus; summary of the method: as §4
P388 [44] = test: Compound was tested for antitumor activity against P388 Murine leukemia in BDF1 female mice at a dose of 51.2 mg/kg per injection; assay type: functional, Mus musculus; summary of the method: as §4

Row | Structure (SMILES) | Weight change (Mus musculus [1]) [g] | minimal effective dose (P388 [3]) [mg/kg] | MST (P388 [4]) | T/C (P388 [6]) [%] | Weight change (Mus musculus [9]) [g] | MST (P388 [10]) [days] | logP [14] | Weight change (Mus musculus [17]) [g] | Weight change (Mus musculus [20]) [g] | Weight change (Mus musculus [21]) [g] | MST (P388 [22]) [days] | Weight change (Mus musculus [24]) [g] | MST (P388 [25]) [days] | Weight change (Mus musculus [27]) [g] | MST (P388 [28]) [days] | MST (P388 [29]) [days] | Weight change (Mus musculus [30]) [g] | Weight change (Mus musculus [36]) [g] | MST (P388 [37]) [%T/C] | Weight change (Mus musculus [39]) [g] | also measured
1 | CC1=C(N2CC2)C(=O)c2c(COC(N)=O)c3n(c2C1=O)CC1NC31 (stereo unspecified) | 1 | 1.6 | 172 | 144 | -0.4 | 111 | 0.3 | 1 | 0.9 |  |  |  |  |  |  |  |  |  |  |  | MST (L1210 [2]): 120 days; Weight change (Mus musculus [5]): -0.4 g; Weight change (Mus musculus [7]): 0.9 g; T/C (P388 [8]): 206%; Weight change (Mus musculus [11]): -1.3 g; T/C (P388 [12]): 189%; % T/C (L1210 [13]): 122%; Weight change (Mus musculus [15]): -2.6 g; Weight change (Mus musculus [16]): -4.2 g; MST (L1210 [18]): 131 days; % T/C (L1210 [19]): 118%
2 | C#CCNC1=C(C)C(=O)c2c(c(COC(N)=O)c3n2CC2NC32)C1=O (stereo unspecified) |  | 16 |  |  |  |  | 1.21 |  |  | -0.2 | 172 | -0.3 | 122 | 0 | 144 | 128 | -0.9 |  |  |  | T/C (L1210 [23]): 140%; Weight change (L1210 [23]): -2.8 g; T/C (L1210 [26]): 122%; Weight change (L1210 [26]): -1.8 g
3 | CC1=C(NCc2ccco2)C(=O)c2c(COC(N)=O)c3n(c2C1=O)CC1NC31 (stereo unspecified) |  | 8 |  |  |  |  | 1.33 |  |  | 0.1 | 183 | -1.7 | 144 | -1.2 | 189 | 156 | -1.8 |  |  |  | T/C (P388 [31]): 228%; Weight change (Mus musculus [32]): -0.7 g; MST (P388 [33]): 122 days
4 | CC1=C(N2CC2C)C(=O)c2c(COC(N)=O)c3n(c2C1=O)CC1C3N1C (stereo unspecified) | 0 | 0.2 | 238 | 163 | -1 | 125 | 1.23 | 0 | -0.5 |  |  |  |  |  |  |  |  | -0.4 | 194 | -1.3 | MST (P388 [34]): 156 days; MST (P388 [35]): 138 days; T/C (P388 [38]): 125%
5 | CC1=C(N2CC2C)C(=O)c2c(COC(N)=O)c3n(c2C1=O)CC1NC31 (stereo unspecified) | 0 | 1.6 |  |  | -1 |  | 0.82 | 0 | -0.5 |  |  |  |  |  |  |  |  | -0.4 | 144 | -1.3 | T/C (P388 [40]): 125%; MST (P388 [41]): 181 % T/C; MST (P388 [42]): 156 days; MST (P388 [43]): 138 days; MST (P388 [44]): 219 days
